Compound activity (PubChem)
Apaf1 inhib: blocks human Apaf-1 apoptosome activity; O14727; reconstituted apoptosome caspase-3 activity, DEVD-Rh110 fluorescence; inhibition, % at 20 µM; 0.71% of 330,000 active; AID 489030; active = inhibition of at least 40% at 20 µM;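 also: plate controls were DMSO wells for no effect and DEVD-CHO caspase inhibitor wells for full effect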
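detection = Rh110 fluorescence intensity | test system = biochemical Apaf-1 apoptosome reconstitution | also added = cytochrome c and DEVD-Rh110 substrate | schedule = 30 min plus 50 min, RT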
ANO1 block: blocks the mouse calcium-activated chloride channel TMEM16A; Q8BHY3; HEK293 TMEM16A/YFP iodide influx fluorescence, ionomycin; normalized B-score (activity score, 25-100; higher = stronger inhibition) at 10 µM; 1.2% of 310,000 active; AID 588511;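 active = ratio plate-corrected score three or more library SD toward inhibition, starting fluorescence score within five deviations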;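 also: score derived from kinetic fluorescence span divided by baseline fluorescence per well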
FID counter: counter-screen for HCV NS3 helicase inhibitors: DNA intercalator displacement; DNA fluorescent intercalator displacement, fluorescence; inhibition, % at 7.9 µM; 0.17% of 290,000 active; AID 1845; in the data active = inhibition above about 37%;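 also: 0% = vehicle and 100% = reference compound; higher means more ethidium bromide displaced from hairpin DNA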
ANO1 activ: activates or potentiates the mouse TMEM16A chloride channel. Q8BHY3. HEK293 TMEM16A/YFP-H148Q/I152L, iodide quench fluorescence; stronger effect = lower value. B-score at 10 µM. 0.3% of 340,000 active;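 active = fluorescence-ratio B-score plate-corrected deviation score at least 3 library SD below zero, with starting fluorescence score within 5 deviations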;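 also: channel opened by trigger with iodide after compound preincubation; score built on the fluorescence ratio of max minus min over baseline; more negative score means more quench and so TMEM16A activation or potentiation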
UBC13 inh: blocks human UBC13 polyubiquitin chain formation; P61088; TR-FRET; inhibition, % at 20 µM; 0.47% of 330,000 active; in the data active = inhibition above about 45%, passing the limit was not always enough
TMEM16A reconf: TMEM16A (mouse) chloride channel inhibition, re-confirmation; AID 652189; 39% of 2,300 active; shares compounds with ANO1 block; inhibition, % at 10 µM; HEK293 TMEM16A/YFP-H148Q, iodide quench fluorescence; ionomycin added to raise cell calcium;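 active = mean duplicate percent inhibition, scaled so buffer wells are 0 and the reference blocker 100, over three buffer SD above buffer mean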
TMEM16A Ca cntr: counter-screen for TMEM16A inhibitors: effect on calcium mobilization; 2% of 2,300 active; shares compounds with ANO1 block; AID 652231; calcium response (% of ionomycin), % at 10 µM; TMEM16A/YFP HEK293, Fluo4 calcium mobilization;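 active = duplicate-averaged calcium signal over 20% of the ionomycin maximum, relative to buffer baseline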;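 also: each well's signal is peak minus trough fluorescence divided by its pre-addition baseline; 0% = buffer wells and 100% = ionomycin wells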
Parental YFP cnt: counter-screen for TMEM16A inhibitors: effect in parental YFP-HEK293 cells | iodide YFP quench, ionomycin | AID 652233 | 2,300 tested, under 10 active | shares compounds with ANO1 block | YFP ratio F(max-min)/F0 at 10 µM;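 active = yellow fluorescent protein signal ratio exceeding the buffer control mean by over 5 SD of those controls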;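 also: ratio is mean of duplicate wells from kinetic YFP trace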
ClC-1 inh: blocks the rat ClC-1 voltage-dependent chloride channel | shares compounds with ANO1 block | ratio percent, % at 10 µM | 2,300 tested, under 10 active | CHO ClC-1-YFP, iodide influx fluorescence quench; iodide control reads 0, buffer control 100;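 active = duplicate-mean ratio percent above the mean of iodide-only control wells, which defines zero, plus 5 of their SD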;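 also: higher percent means stronger block of ClC-1 iodide influx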
* hit, by the source's call; i = inactive; x = no result given. Most compounds without a hit are left out; they make up all but 2.4% or so of the library.

SMILES	Apaf1 inhib	ANO1 block	FID counter	ANO1 activ	UBC13 inh	TMEM16A reconf	TMEM16A Ca cntr	Parental YFP cnt	ClC-1 inh
CN(C)c1ccc(N=C/C=C2\N(C)c3ccccc3C2(C)C)cc1	10	i	3	i	-188	i	i	-0.52	46
CCC(C(=O)NCc1ccco1)N(C(=O)CNS(=O)(=O)c1ccccc1)c1ccc(OC)cc1 (stereo not drawn)	-22	25*	-19	i	9	i	i	-0.91	0
CC1=C(C)CC(C(=O)NCc2ccccn2)C(C(=O)O)C1 (stereo not drawn)	-20	i	-14	i	2	x	x	x	x
COc1ccccc1OC(C)C(=O)Nc1nc(-c2ccc(S(=O)(=O)N3CCOCC3)cc2)cs1 (stereo not drawn)	22	i	-17	i	-4	x	x	x	x
COc1ccc(C(=O)/C=C/c2cn(CC(O)CN3CCN(C)CC3)c3ccccc23)cc1OC (stereo not drawn)	9	i	13	i	-2	i	i	-0.95	0
CC1CC(c2ccccc2)n2nc(N3C(=O)c4ccccc4C3=O)nc2N1 (stereo not drawn)	3	25*	3	i	2	i	i	-1.2	-14
CCCCOc1ccc2c(C)cc(=O)oc2c1OCCCC	20	100*	-22	i	12	i	i	-1.3	-10
O=C(/C=C/c1cn(CC(O)CN2CCCCC2)c2ccccc12)c1ccccc1 (stereo not drawn)	x	x	11	i	x	x	x	x	x
CCOC(=O)c1c(C)[nH]c(C(=O)COC(=O)c2ccc([N+](=O)[O-])o2)c1C	10	x	x	i	-9	x	x	x	x
Cc1nc(NCCc2ccccc2)c2oc3ccccc3c2n1	0	25*	-19	i	5	i	i	-1	-24
CCCCCCC(=O)N1CCN(c2cc3c(cc2F)c(=O)c(C(=O)O)cn3CC)CC1	2	i	-14	i	23	x	x	x	x
COc1ccccc1OCC(=O)NCC1CCCCC1	-6	100*	-16	i	1	i	i	-1.1	-19
COc1ccc(C(C(=O)NC2CCCC2)N(C(=O)c2snc(C(N)=O)c2N)c2cccc(O)c2)cc1 (stereo not drawn)	8	i	-26	i	7	x	x	x	x
CC1CCCCN1CCNC(=O)C1CCCN(c2ncnc3c2nc2n3CCCCC2)C1 (stereo not drawn)	2	i	3	i	28	x	x	x	x
CCOc1ccc(Cl)cc1S(=O)(=O)N1CCC(C(=O)NCc2ccncc2)CC1	11	i	-15	i	1	x	x	x	x
O=[N+]([O-])c1ccc(N2CCN(C(=S)NC3CCCCC3)CC2)cc1	16	25*	7	i	-10	i	i	-0.99	-21
COc1ccc(S(=O)(=O)N2CCCCCC2)cc1C(=O)OCC(=O)NC(N)=O	-7	i	-17	i	-4	x	x	x	x
COC(=O)CCCCCN1C(=O)NC(C2CC2)C(C(=O)OCc2ccccc2)=C1C (stereo not drawn)	15	25*	x	i	6	i	i	-1.3	-15
C#CCOCCOCCOCCNc1nc(N2CCN(C(=O)[C@H]([C@@H](C)CC)n3cc([C@@H](N)CO)nn3)CC2)nc(N2CCN(C(=O)[C@H](Cc3ccc(O)cc3)n3cc([C@@H](N)C(C)CC)nn3)CC2)n1 (stereo partly drawn)	-2	i	34	i	5	x	x	x	x
Nc1cc(S(=O)(=O)N2CCCCC2)ccc1Oc1ccc(Cl)cc1	31	100*	-15	i	-1	i	i	-1.1	-14
Cc1ccc(NC2=C/C(=N/S(=O)(=O)c3cccs3)c3ccccc3C2=O)cc1C	x	i	0	i	x	x	x	x	x
CCCc1cc(=O)oc2cc(C)cc(OC(C)C(=O)N[C@@H](Cc3c[nH]c4ccccc34)C(=O)O)c12 (stereo partly drawn)	8	i	-18	i	-11	x	x	x	x
CCOc1cccc(CN2CCCC(CNC(=O)c3cccc(OC)c3OC)C2)c1 (stereo not drawn)	-8	i	1	i	-3	x	x	x	x
COc1cccc(Nc2nc(NCC3CCCO3)c3ccccc3n2)c1 (stereo not drawn)	33	100*	16	i	42	44%*	i	-1.1	-19
